{"source": "paper PMC3356144", "about": "(Frontiers in Oncology, 2011)", "key": {"[1]": {"target": "MLCP purified from pig aorta smooth muscle (Sus scrofa, UniProt P61292)", "sequence (P61292 2-327 limits assumed)": "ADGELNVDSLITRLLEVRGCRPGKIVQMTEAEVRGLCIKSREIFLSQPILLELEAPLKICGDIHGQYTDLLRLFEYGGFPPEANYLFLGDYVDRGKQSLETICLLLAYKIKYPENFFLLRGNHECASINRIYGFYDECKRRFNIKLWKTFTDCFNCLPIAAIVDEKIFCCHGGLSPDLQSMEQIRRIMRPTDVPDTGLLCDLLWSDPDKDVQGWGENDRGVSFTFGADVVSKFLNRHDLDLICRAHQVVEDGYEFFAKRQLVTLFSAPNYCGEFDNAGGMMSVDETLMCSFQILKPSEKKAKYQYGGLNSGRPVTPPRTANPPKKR", "test": "MLCP/32P-MLC dephosphorylation inhibition assay", "type": "biochemical", "in_short": "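MLCP purified from pig aorta (PP1C plus truncated 60-kDa MYPT1). Substrate was chicken gizzard LC20 pre-labelled with [γ-32P]ATP. Reaction: 0.5 μM 32P-LC20, 50 nM MLCP, 0.1 nM okadaic acid, 1 mM DTT, 0.03% Brij35, 25 mM MOPS pH 7.0, with varied compound. Run 10 min at 30°C, stopped with TCA/BSA, released 32P counted. No-enzyme set as 0% and uninhibited as 100%; duplicates; IC50 by nonlinear regression.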"}, "[2]": {"test_system": "human prostate cancer tissue", "test": "Displacement of 17e staining of prostate tissue by calyculin A", "type": "binding", "settings": "calyculin A 1 μM pretreatment 10 min, then 17e 10 μM 1 h", "in_short": "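Serial sections of human prostate tissue. One section stained with 10 μM test compound for 1 h. The adjacent section was pretreated with 1 μM calyculin A for 10 min before the same staining. Compound fluorescence intensity imaged and compared between paired sections.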"}, "Solubility": {"test": "Solubility", "type": "physicochemical"}, "LNCaP cells [3]": {"test_system": "LNCaP cells", "test": "Cell cycle analysis by FACS, LNCaP", "type": "cell-based, human"}, "PC-3 cells [4]": {"test_system": "PC-3 cells", "test": "Cellular morphology after treatment", "type": "cell-based, human", "settings": "PC-3, 1 μM, 24 h"}, "PC-3 cells [5]": {"test_system": "PC-3 cells", "test": "BrdU uptake assay, PC-3", "type": "cell-based, human", "in_short": "(§1)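 Cells seeded overnight in six-well plates: LNCaP 500,000/well, DU145 and PC-3 200,000/well. Treated with 1 μM test compound in serum-free medium for 24 h, then BrdU pulsed 1 h. Cells trypsinized, fixed in 4% formaldehyde 10 min, permeabilized, and labelled with FITC anti-BrdU 1 h at 25°C. Analysed by flow cytometry against untreated control; n = 3, mean ± SEM.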"}, "PC-3 cells [6]": {"test_system": "PC-3 cells", "test": "Chemotaxis assay", "type": "cell-based, human", "settings": "IGF-1 attractant", "in_short": "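96-well Boyden chamber with 8-μm porous membrane. 200,000 PC-3 cells per upper well in serum-free medium with test compound. Lower wells held IGF-1 plus the same compound concentration; serum-free medium served as negative control. Incubated overnight at 37°C, 5% CO2. Membrane fixed and Diff-Quik stained, upper-surface cells scraped off, absorbance read at 595 nm; n = 5, mean ± SEM.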"}, "LNCaP cells [7]": {"test_system": "LNCaP cells", "test": "Analysis of actin disruption", "type": "cell-based, human", "settings": "2 h, 250 nM up to highest dose 5 μM", "in_short": "(§2)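 PC-3 seeded at 100,000 cells/dish in RPMI with 10% FBS and left to adhere 48 h. LNCaP seeded at 200,000 cells/dish and left 24 h in RPMI with 10% FBS and 0.1 nM DHT. Medium replaced with test compound (250 nM–5 μM) for 2 h. Cells fixed in 4% formaldehyde 10 min, permeabilized with 0.1% Triton X-100 30 min, stained with Alexa Fluor–phalloidin 10 min, then imaged against untreated controls.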"}, "CWR22Rv1 cells [8]": {"test_system": "CWR22Rv1 cells", "test": "Cell cycle analysis by FACS, CWR22RV1", "type": "cell-based, human", "settings": "CWR22RV1, 24 h"}, "PC-3 cells [9]": {"test_system": "PC-3 cells", "test": "Cell cycle analysis by FACS, PC-3", "type": "cell-based, human", "settings": "1 μM", "in_short": "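PC-3 seeded at 200,000 cells/well in six-well plates overnight, then serum-starved 24 h. Treated with 1 μM test compound; controls kept in serum-free medium. Incubated 6, 24 or 48 h, then trypsinized, ethanol-fixed and analysed for cell-cycle distribution by FACS. Values averaged from three independent experiments.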"}, "DU145 cells [10]": {"test_system": "DU145 cells", "test": "Growth inhibition", "type": "cell-based", "settings": "Homo sapiens, DU-145, 48 h, DU145, 48 h treatment", "in_short": "(§3)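 LNCaP seeded at 20,000 cells/well overnight in RPMI with 10% FBS, 1% L-glutamine, 1% pen/strep and 0.1 nM DHT. CWR22Rv1 (20,000/well), DU145 and PC-3 (5,000/well) seeded in the same medium without DHT. Treated with test compound in serum-free medium, five wells per concentration, for 48 h; vehicle was 0.001% DMSO. Viability read by WST-8 after 2 h at 450 nm (reference 655 nm). Initial-plating value subtracted, percent growth versus control calculated, GI50 derived; n = 5, SEM.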"}, "PC-3 cells [11]": {"test_system": "PC-3 cells", "test": "Analysis of actin disruption", "type": "cell-based, human", "in_short": "as §2"}, "DU145 cells [12]": {"test_system": "DU145 cells", "test": "BrdU uptake assay, DU145", "type": "cell-based, human", "settings": "DU145, 1 μM, 24 h", "in_short": "as §1"}, "CWR22Rv1 cells [13]": {"test_system": "CWR22Rv1 cells", "test": "Growth inhibition", "type": "cell-based", "settings": "Homo sapiens, CWR22Rv1, 48 h, CWR22Rv1 (CWR), 48 h treatment", "in_short": "as §3"}, "LNCaP cells [14]": {"test_system": "LNCaP cells", "test": "BrdU uptake assay, LNCaP", "type": "cell-based, human", "settings": "1 μM, 24 h", "in_short": "as §1"}, "LNCaP cells [15]": {"test_system": "LNCaP cells", "test": "Growth inhibition", "type": "cell-based, human", "in_short": "as §3"}, "PC-3 cells [16]": {"test_system": "PC-3 cells", "test": "Growth inhibition", "type": "cell-based", "settings": "Homo sapiens, PC-3, 48 h, PC-3, 48 h treatment", "in_short": "as §3"}}, "note": "“Also recorded” adds a separate entry of the source.", "data": [{"smiles": "Nc1nc(-c2ccc(OC(=O)c3ccc(-c4ccccc4)cc3)cc2)cs1", "note": "[14a, biphenyl-4-carboxylic acid 4-(2-amino-thiazol-4-yl)-phenyl ester]", "values": [{"measurement": "IC50", "setting": "[1]", "result": 485, "unit": "µM"}]}, {"smiles": "COC[C@@H]([C@H](O)[C@H](O)C(=O)NCC[C@H](C)c1nc(/C=C/C[C@@H]2O[C@]3(C[C@@H](O)[C@@H]2C)O[C@H]([C@H](C[C@H](O)[C@H](C)[C@H](O)[C@H](C)/C=C(C)/C(C)=C/C=C/C(C)=C\\C#N)OC)[C@H](OP(=O)(O)O)C3(C)C)co1)N(C)C", "note": "[calyculin A]", "values": [{"measurement": "Reduction in fluorescence intensity due to 17e (17e binding)", "setting": "[2]", "result": 60, "unit": "%"}]}, {"smiles": "COc1cccc(-c2ccc(C(=O)Oc3ccc(-c4csc(NC(=N)N)n4)cc3)cc2)c1", "note": "[10a, 3′-methoxy-biphenyl-4-carboxylic acid 4-(2-guanidino-thiazol-4-yl)-phenyl ester]", "values": [{"measurement": "IC50", "setting": "[1]", "result": 12, "unit": "µM"}, {"measurement": "Solubility (relative)", "setting": "Solubility", "result": "much lower solubility than 17e"}]}, {"smiles": "COc1ccc(-c2csc(N=C(N)N)n2)cc1", "note": "[13m, N-[4-(4-methoxy-phenyl)-thiazol-2-yl]-guanidine]", "values": [{"measurement": "IC50", "setting": "[1]", "result": 840, "unit": "µM"}]}, {"smiles": "CN(C)c1cccc2c(S(=O)(=O)Oc3ccc(-c4csc(NC(=N)N)n4)cc3)cccc12", "note": "[17e, 5-dimethylamino-naphthalene-1-sulfonic acid 4-(2-guanidino-thiazol-4-yl)-phenyl ester]", "values": [{"measurement": "Cell cycle effect", "setting": "LNCaP cells [3]", "result": "little change from control"}, {"measurement": "Cellular morphology", "setting": "PC-3 cells [4]", "result": "became more spherical"}, {"measurement": "Reduction in DNA synthesis as measured by BrdU uptake", "setting": "PC-3 cells [5]; PC-3", "result": 10, "unit": "fold"}, {"measurement": "BrdU incorporation compared to control", "setting": "PC-3 cells [5]; PC-3, 1 μM, 24 h", "result": "~ 10%"}, {"measurement": "Migration of PC-3 cells", "setting": "PC-3 cells [6]; 3 μM", "result": "reduced to the same level as wells that contained only serum free media"}, {"measurement": "Migrated cells compared with IGF-1 alone", "setting": "PC-3 cells [6]; 5 μM", "result": "three times fewer cells"}, {"measurement": "Migration of PC-3 cells through the membrane", "setting": "PC-3 cells [6]; increasing drug concentrations", "result": "dose dependent decrease"}, {"measurement": "F-actin disruption", "setting": "LNCaP cells [7]", "result": "did not show any disruption of the F-actin network; also recorded: no actin disruption; also recorded: did not demonstrate any F-actin disruption"}, {"measurement": "Cell cycle effect", "setting": "CWR22Rv1 cells [8]", "result": "G2/M arrest"}, {"measurement": "Cell cycle effect", "setting": "PC-3 cells [9]; 6 h", "result": "increased S and G2/M populations"}, {"measurement": "Cell cycle effect", "setting": "PC-3 cells [9]; 24 h", "result": "complete cell cycle arrest in the G2/M phase"}, {"measurement": "Cell death (SubG1 population)", "setting": "PC-3 cells [9]; 48 h", "result": "increase in cells death"}, {"measurement": "Cell cycle effect (G2/M arrest persistence)", "setting": "PC-3 cells [9]; through 48 h", "result": "continued unchanged"}, {"measurement": "GI50", "setting": "DU145 cells [10]", "result": "~0.5", "unit": "µM"}, {"measurement": "Actin disruption compared to control", "setting": "PC-3 cells [11]; PC-3, 2 h, 250 nM, 1 μM and 5 μM", "result": "increasing amounts of actin disruption"}, {"measurement": "Concentration at which actin disruption begins", "setting": "PC-3 cells [11]; PC-3, 2 h treatment", "result": 250, "unit": "nM"}, {"measurement": "BrdU incorporation compared to control", "setting": "DU145 cells [12]", "result": "~ 40%"}, {"measurement": "GI50", "setting": "CWR22Rv1 cells [13]", "result": "~0.5", "unit": "µM"}, {"measurement": "DNA synthesis (BrdU incorporation)", "setting": "LNCaP cells [14]", "result": "unaffected"}, {"measurement": "Solubility (relative)", "setting": "Solubility", "result": "higher solubility"}, {"measurement": "GI50 of CRPC cell lines compared to AD prostate cells", "setting": "LNCaP cells [15]; CRPC lines (CWR22Rv1, DU145, PC-3) versus LNCaP", "result": "four-fold lower"}, {"measurement": "GI50", "setting": "LNCaP cells [15]; Homo sapiens, LNCaP, 48 h, 48 h treatment", "result": "~2", "unit": "µM"}, {"measurement": "GI50", "setting": "PC-3 cells [16]", "result": "~0.5", "unit": "µM"}]}, {"smiles": "N=C(N)Nc1nc(-c2ccc(OC(=O)c3ccc(-c4ccccc4)cc3)cc2)cs1", "note": "[13a, biphenyl-4-carboxylic acid 4-(2-guanidino-thiazol-4-yl)-phenyl ester]", "values": [{"measurement": "IC50", "setting": "[1]", "result": 74, "unit": "µM"}]}, {"smiles": "N=C(N)Nc1nc(-c2ccc(NC(=O)c3ccc4ccccc4c3)cc2)cs1", "note": "[13h, naphthalene-2-carboxylic acid [4-(2-guanidino-thiazol-4-yl)-phenyl]-amide]", "values": [{"measurement": "Solubility (relative)", "setting": "Solubility", "result": "much lower solubility than 17e"}]}]}
